From ChEMBL document CHEMBL1140872, “Discovery of a potent and selective inhibitor for human carbonyl reductase 1 from propionate scanning applied to the macrolide zearalenone” (Bioorg Med Chem, 2009)

How the values were obtained:
[1] = molecular target: Serine/threonine-protein kinase pim-1 (Homo sapiens) (UniProt P11309); assay: Binding affinity to human recombinant PIM1 expressed in Escherichia coli assessed as thermal shift by differential scanning fluorimetry
In short: (§1)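 Thermal-shift (DSF) binding assay with purified recombinant catalytic domains or proteins carrying an N- or C-terminal His6 tag or GST fusion. Purity was >95% by SDS/PAGE and identity was confirmed by MS. Protein was at 2 µM final in 10 mM HEPES pH 7.5 and 150 mM NaCl. Tm shift is reported, with 2 °C as the threshold for binding.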

[2] = molecular target: Heat shock protein HSP90 (Homo sapiens) (UniProt P07900+P08238)
[3] = molecular target: T1, Carbonyl reductase [NADPH] 3 (Homo sapiens) (UniProt O75828); assay: Binding affinity to human recombinant carbonyl reductase 3 expressed in Escherichia coli assessed as thermal shift by differential scanning fluorimetry in absence of cofactor; in short: as §1
T1 sequence (whole entry): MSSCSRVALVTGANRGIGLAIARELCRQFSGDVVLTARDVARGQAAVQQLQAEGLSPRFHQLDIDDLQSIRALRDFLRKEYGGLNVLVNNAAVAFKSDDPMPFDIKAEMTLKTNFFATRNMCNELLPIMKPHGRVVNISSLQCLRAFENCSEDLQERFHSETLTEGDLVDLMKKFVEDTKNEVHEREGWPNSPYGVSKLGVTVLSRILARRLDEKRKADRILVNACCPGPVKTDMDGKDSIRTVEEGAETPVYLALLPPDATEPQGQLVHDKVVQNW

[4] = molecular target: Casein kinase I isoform gamma-1 (Homo sapiens) (UniProt Q9HCP0); assay: Binding affinity to human recombinant CSNK1G1 expressed in Escherichia coli assessed as thermal shift by differential scanning fluorimetry; in short: as §1
[5] = molecular target: T2, Dual specificity mitogen-activated protein kinase kinase 6 (Homo sapiens) (UniProt P52564); assay: Binding affinity to human recombinant MAP2K6 expressed in Escherichia coli assessed as thermal shift by differential scanning fluorimetry; in short: as §1
T2 sequence (whole entry): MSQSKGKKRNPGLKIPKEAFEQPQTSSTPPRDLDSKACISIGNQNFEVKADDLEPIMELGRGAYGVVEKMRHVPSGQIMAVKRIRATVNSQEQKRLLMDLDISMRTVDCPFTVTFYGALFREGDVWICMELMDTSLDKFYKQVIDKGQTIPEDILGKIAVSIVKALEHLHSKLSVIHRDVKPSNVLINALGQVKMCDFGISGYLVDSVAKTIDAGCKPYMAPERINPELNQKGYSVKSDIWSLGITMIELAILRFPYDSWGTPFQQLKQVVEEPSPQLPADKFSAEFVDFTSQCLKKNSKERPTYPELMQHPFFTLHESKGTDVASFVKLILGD

[6] = molecular target: Mitogen-activated protein kinase 6 (Homo sapiens) (UniProt Q16659); assay: Binding affinity to human recombinant MAPK6 expressed in Escherichia coli assessed as thermal shift by differential scanning fluorimetry; in short: as §1
[7] = molecular target: Serine/threonine-protein kinase PAK 6 (Homo sapiens) (UniProt Q9NQU5); assay: Binding affinity to human recombinant PAK6 expressed in Escherichia coli assessed as thermal shift by differential scanning fluorimetry; in short: as §1
[8] = molecular target: T3, Carbonyl reductase [NADPH] 1 (Homo sapiens) (UniProt P16152); assay: Binding affinity to human recombinant carbonyl reductase 1 expressed in Escherichia coli assessed as NADPH oxidation at 200 uM relative to isatin
T3 sequence (whole entry): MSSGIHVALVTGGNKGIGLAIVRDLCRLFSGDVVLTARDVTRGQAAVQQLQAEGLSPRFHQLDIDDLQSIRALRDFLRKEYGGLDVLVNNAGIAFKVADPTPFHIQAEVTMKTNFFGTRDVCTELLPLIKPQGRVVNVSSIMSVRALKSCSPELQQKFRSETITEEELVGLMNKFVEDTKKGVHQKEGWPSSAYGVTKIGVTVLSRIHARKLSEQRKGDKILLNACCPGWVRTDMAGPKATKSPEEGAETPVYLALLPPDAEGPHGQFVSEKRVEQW
In short: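 Substrate test used 200 nM purified CBR1 and 200 µM NADPH, injected onto compound at 200 µM in 50 mM sodium phosphate pH 6.8 with 1 mM MgCl2. NADPH oxidation was read as the fluorescence decrease at 460 nm (excitation 355 nm). Rate came from linear regression after normalizing to the fluorescence rise on injection. Run in triplicate and expressed as % of the isatin rate.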

[9] = molecular target: T4, Carbonyl reductase [NADPH] 1 (Homo sapiens, UniProt P16152); assay: Binding affinity to human recombinant carbonyl reductase 1 expressed in Escherichia coli assessed as NADPH oxidation using isatin as substrate
T4 sequence (P16152 whole entry): T3 sequence (whole entry)
In short: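 Purified recombinant CBR1 (200 nM) and NADPH were added to compound in 50 mM sodium phosphate, pH 6.8, 1 mM MgCl2. NADPH oxidation was followed as the fluorescence decrease at 460 nm (excitation 355 nm). Rates came from linear regression after normalising to the fluorescence rise at injection. Compounds were titrated at two isatin levels, with no-protein background subtracted. Sigmoidal fit gave IC50, then Ki from the isatin concentration.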

Casein kinase I isoform gamma-1 (Homo sapiens), sequence (Q9HCP0 whole entry, looked up, canonical isoform): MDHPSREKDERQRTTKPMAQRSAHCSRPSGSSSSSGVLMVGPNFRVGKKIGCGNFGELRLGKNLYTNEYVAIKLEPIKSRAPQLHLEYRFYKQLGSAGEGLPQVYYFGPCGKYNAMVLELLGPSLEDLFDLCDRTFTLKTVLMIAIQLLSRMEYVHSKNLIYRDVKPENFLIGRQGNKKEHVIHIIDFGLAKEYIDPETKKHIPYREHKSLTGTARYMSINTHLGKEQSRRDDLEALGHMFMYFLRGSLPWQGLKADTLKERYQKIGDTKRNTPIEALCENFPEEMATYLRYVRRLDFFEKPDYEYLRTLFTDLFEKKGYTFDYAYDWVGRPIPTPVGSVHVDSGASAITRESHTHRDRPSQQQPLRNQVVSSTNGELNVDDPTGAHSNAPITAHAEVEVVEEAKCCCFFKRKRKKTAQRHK
Mitogen-activated protein kinase 6 (Homo sapiens), sequence (Q16659 whole entry): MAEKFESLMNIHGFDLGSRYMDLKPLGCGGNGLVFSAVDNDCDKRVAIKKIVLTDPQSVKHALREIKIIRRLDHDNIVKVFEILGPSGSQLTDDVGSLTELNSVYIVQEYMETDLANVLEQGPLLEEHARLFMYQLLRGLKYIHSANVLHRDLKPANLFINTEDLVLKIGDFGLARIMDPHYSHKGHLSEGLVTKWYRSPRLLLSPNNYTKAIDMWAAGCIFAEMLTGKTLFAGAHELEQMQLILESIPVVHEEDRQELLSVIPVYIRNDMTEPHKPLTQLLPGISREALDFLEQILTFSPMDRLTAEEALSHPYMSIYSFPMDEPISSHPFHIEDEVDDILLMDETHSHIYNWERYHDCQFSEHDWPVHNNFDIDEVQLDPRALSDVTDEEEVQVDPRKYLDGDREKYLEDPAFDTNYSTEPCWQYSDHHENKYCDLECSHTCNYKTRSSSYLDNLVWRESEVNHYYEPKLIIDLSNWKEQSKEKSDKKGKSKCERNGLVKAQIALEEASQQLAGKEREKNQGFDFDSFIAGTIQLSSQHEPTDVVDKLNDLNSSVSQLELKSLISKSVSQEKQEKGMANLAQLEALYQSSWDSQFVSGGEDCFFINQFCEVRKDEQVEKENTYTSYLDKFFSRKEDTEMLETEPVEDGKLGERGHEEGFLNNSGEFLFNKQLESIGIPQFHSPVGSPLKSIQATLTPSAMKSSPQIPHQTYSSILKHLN
Serine/threonine-protein kinase PAK 6 (Homo sapiens), sequence (Q9NQU5 whole entry, looked up): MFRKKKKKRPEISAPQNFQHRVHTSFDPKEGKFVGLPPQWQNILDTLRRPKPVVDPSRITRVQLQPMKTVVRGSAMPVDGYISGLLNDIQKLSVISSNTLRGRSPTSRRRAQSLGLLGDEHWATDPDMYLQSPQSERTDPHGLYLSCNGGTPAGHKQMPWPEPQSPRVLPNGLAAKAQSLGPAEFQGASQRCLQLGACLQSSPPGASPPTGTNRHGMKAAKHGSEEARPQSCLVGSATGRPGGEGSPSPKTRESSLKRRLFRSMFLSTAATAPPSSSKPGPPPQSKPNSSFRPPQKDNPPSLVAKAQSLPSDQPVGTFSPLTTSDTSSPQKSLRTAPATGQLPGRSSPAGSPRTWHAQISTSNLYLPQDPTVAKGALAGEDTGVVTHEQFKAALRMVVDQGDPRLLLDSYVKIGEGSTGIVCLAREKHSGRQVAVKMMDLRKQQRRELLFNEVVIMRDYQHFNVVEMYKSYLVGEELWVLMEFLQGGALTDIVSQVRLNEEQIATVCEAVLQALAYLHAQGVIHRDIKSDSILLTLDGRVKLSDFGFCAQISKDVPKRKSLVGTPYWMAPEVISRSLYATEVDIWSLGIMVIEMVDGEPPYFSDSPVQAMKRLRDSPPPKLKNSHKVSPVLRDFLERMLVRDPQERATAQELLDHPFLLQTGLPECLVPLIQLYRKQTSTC
Serine/threonine-protein kinase pim-1 (Homo sapiens), sequence (P11309 whole entry, looked up, the tested form may be a part): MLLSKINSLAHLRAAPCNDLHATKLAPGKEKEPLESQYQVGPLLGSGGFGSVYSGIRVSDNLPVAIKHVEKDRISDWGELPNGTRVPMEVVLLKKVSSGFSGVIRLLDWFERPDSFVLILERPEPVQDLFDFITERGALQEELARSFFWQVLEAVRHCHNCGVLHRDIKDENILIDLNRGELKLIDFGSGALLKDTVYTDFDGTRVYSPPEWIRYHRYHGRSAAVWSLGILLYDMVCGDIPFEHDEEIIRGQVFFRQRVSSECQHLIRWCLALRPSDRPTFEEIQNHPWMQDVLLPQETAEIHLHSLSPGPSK

SMILES | Tm [1] | Tm [2] | Tm [3] | Tm [4] | Tm [5] | Tm [6] | Tm [7] | Activity [8] | IC50 [9] | Ki [9]
COc1cc2c(c(OC)c1)C(=O)O[C@@H](C)CCC[C@@H](O)[C@@H](C)CC/C=C/2 | < 2 °C | < 2 °C | < 2 °C | < 2 °C | < 2 °C | < 2 °C | < 2 °C | – | – | –
COC1=C2C[C@@H](C)C[C@H](OC)[C@H](O)[C@@H](C)/C=C(\C)[C@H](OC(N)=O)[C@@H](OC)/C=C\C=C(/C)C(=O)NC(=CC1=O)C2=O | < 2 °C | – | < 2 °C | < 2 °C | < 2 °C | < 2 °C | < 2 °C | – | – | –
COc1cc2c(c(OC)c1)C(=O)O[C@@H](C)CCCC(=O)[C@@H](C)CC/C=C/2 | < 2 °C | < 2 °C | < 2 °C | < 2 °C | < 2 °C | < 2 °C | < 2 °C | 31.3% | – | –
COc1cc(O)c2c(c1)/C=C/CC[C@H](C)C(=O)CCC[C@H](C)OC2=O | < 2 °C | < 2 °C | < 2 °C | < 2 °C | < 2 °C | < 2 °C | < 2 °C | 1.5% | – | –
C[C@H]1CCCC(=O)[C@@H](C)CC/C=C/c2cc(O)cc(O)c2C(=O)O1 | 2.2 °C | < 2 °C | < 2 °C | < 2 °C | < 2 °C | < 2 °C | < 2 °C | – | 0.21 µM | 0.04 µM
C[C@@H]1C[C@H]2O[C@@H]2/C=C\C=C\C(=O)Cc2c(Cl)c(O)cc(O)c2C(=O)O1 [RADICICOL] | < 2 °C | – | < 2 °C | < 2 °C | < 2 °C | < 2 °C | < 2 °C | – | 3.27 µM | 0.52 µM
C[C@H]1CCCC(=O)CCC/C=C/c2cc(O)cc(O)c2C(=O)O1 | 3 °C | 2.3 °C | < 2 °C | < 2 °C | < 2 °C | < 2 °C | < 2 °C | 5.7% | – | –
